The values that follow come from ChEMBL document CHEMBL3244396, “Synthesis and antileukemic activity of 5-substituted 2,3-dihydro-6,7-bis(hydroxymethyl)-1H-pyrrolizine diesters” (J Med Chem, 1977).

Data set [1] relates to Mus musculus. Briefly: Toxicity in female CDF1 mouse allografted with mouse P388 cells assessed as animal survival at 200 mg/kg, ip administered daily for 9 days as saline with Tween-80 solution starting 24 hrs after tumor inoculation. Format: organism-based. On the set-up: dose 200 mg/kg, route intraperitoneal. Conditions: in vivo. The method in brief:
(§1)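 P-388 leukemia ascitic fluid implanted ip. Compound dosed ip in saline with Tween-80 vehicle, once daily for nine doses from 24 h after tumor inoculation. Acute toxicity scored as toxicity-day survivors per group. Survival was followed up to 30 days, with 30-day survival counted as "cure". Follows NCI screening protocols.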

The test system of data set [2] is P388. Kind of data set: Antitumor activity against mouse P388 cells allografted in female CDF1 mouse assessed as disease cures by measuring 30-days host survival at 400 mg/kg, ip administered daily for 9 days as saline with Tween-80 solution starting 24 hrs after tumor inoculation relative to control. Conditions: route intraperitoneal. Format: functional. The method in brief:
(§2)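 P388 ascitic cell inoculum given ip to CDF1 mice of the sex in each line. Nine daily ip doses in saline with Tween-80 as vehicle, starting 24 h after inoculation. Median survival time expressed as %T/C (>125 significant); "cure" defined as 30-day survival.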

Data set [3] deals with Mus musculus. Briefly: Toxicity in female CDF1 mouse allografted with mouse P388 cells assessed as animal survival at 54 mg/kg, ip administered daily for 9 days as saline with Tween-80 solution starting 24 hrs after tumor inoculation. Format: organism-based. Also noted: dose 54 mg/kg, route intraperitoneal. Particulars: in vivo. The method in brief:
as §1

In data set [4] the test system is P388. Kind of data set: Antitumor activity against mouse P388 cells allografted in female CDF1 mouse assessed as disease cures by measuring 30-days host survival at 100 mg/kg, ip administered daily for 9 days as saline with Tween-80 solution starting 24 hrs after tumor inoculation relative to control. Conditions: route intraperitoneal. In kind it is functional. The method in brief: as §2

Data set [5] deals with P388. Briefly: Antitumor activity against mouse P388 cells allografted in female CDF1 mouse assessed as disease cures by measuring 30-days host survival at 54 mg/kg, ip administered daily for 9 days as saline with Tween-80 solution starting 24 hrs after tumor inoculation relative to control. Format: functional. Particulars: route intraperitoneal. The method in brief:
as §2

The subject of data set [6] is P388. Kind of data set: Antitumor activity against mouse P388 cells allografted in female CDF1 mouse assessed as change in body weight at 27 mg/kg, ip administered daily for 9 days as saline with Tween-80 solution starting 24 hrs after tumor inoculation. In kind it is functional. Particulars: route intraperitoneal. The essentials:
(§3)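 Ascitic fluid carrying P388 cells was inoculated ip. Compound was given ip in nine daily doses, starting 24 h after inoculation, in Klucel (hydroxypropylcellulose) suspension or in saline with Tween-80. Body-weight difference (treated minus control) was recorded on day 5. Survival was scored as %T/C of median survival time, and 30-day survival counted as cure.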

In data set [7] the test system is P388. Kind of data set: Antitumor activity against mouse P388 cells allografted in female CDF1 mouse assessed as change in body weight at 100 mg/kg, ip administered daily for 9 days as saline with Tween-80 solution starting 24 hrs after tumor inoculation. In kind it is functional. Conditions: route intraperitoneal. The method in brief: as §3
Data set [8] relates to Mus musculus. Briefly: Toxicity in female CDF1 mouse allografted with mouse P388 cells assessed as animal survival at 100 mg/kg, ip administered daily for 9 days as saline with Tween-80 solution starting 24 hrs after tumor inoculation. Also noted: dose 100 mg/kg, route intraperitoneal. In kind it is organism-based. Particulars: in vivo. The method in brief: as §1
For data set [9], the system named is P388. Briefly: Antitumor activity against mouse P388 cells allografted in female CDF1 mouse assessed as change in body weight at 54 mg/kg, ip administered daily for 9 days as saline with Tween-80 solution starting 24 hrs after tumor inoculation. In kind it is functional. Conditions: route intraperitoneal. The essentials:
as §3

Data set [10] relates to P388. Kind of data set: Antitumor activity against mouse P388 cells allografted in female CDF1 mouse assessed as disease cures by measuring 30-days host survival at 27 mg/kg, ip administered daily for 9 days as saline with Tween-80 solution starting 24 hrs after tumor inoculation relative to control. Format: functional. Conditions: route intraperitoneal. The method in brief: as §2

The test system of data set [11] is P388. Briefly: Antitumor activity against mouse P388 cells allografted in female CDF1 mouse assessed as change in body weight at 13.5 mg/kg, ip administered daily for 9 days as saline with Tween-80 solution starting 24 hrs after tumor inoculation. In kind it is functional. Conditions: route intraperitoneal. The essentials:
as §3

The subject of data set [12] is Mus musculus. Briefly: Toxicity in female CDF1 mouse allografted with mouse P388 cells assessed as animal survival at 400 mg/kg, ip administered daily for 9 days as saline with Tween-80 solution starting 24 hrs after tumor inoculation. Particulars: in vivo. Format: organism-based. On the set-up: dose 400 mg/kg, route intraperitoneal. The method in brief:
as §1

Data set [13] relates to P388. Briefly: Antitumor activity against mouse P388 cells allografted in female CDF1 mouse assessed as disease cures by measuring 30-days host survival at 200 mg/kg, ip administered daily for 9 days as saline with Tween-80 solution starting 24 hrs after tumor inoculation relative to control. In kind it is functional. Particulars: route intraperitoneal. The essentials: as §2

Data set [14] has as its system Mus musculus. Briefly: Toxicity in female CDF1 mouse allografted with mouse P388 cells assessed as animal survival at 27 mg/kg, ip administered daily for 9 days as saline with Tween-80 solution starting 24 hrs after tumor inoculation. In kind it is organism-based. Also noted: dose 27 mg/kg, route intraperitoneal. Particulars: in vivo. The method in brief: as §1
Data set [15] concerns P388. Briefly: Antitumor activity against mouse P388 cells allografted in female CDF1 mouse assessed as change in body weight at 400 mg/kg, ip administered daily for 9 days as saline with Tween-80 solution starting 24 hrs after tumor inoculation. In kind it is functional. Conditions: route intraperitoneal. The essentials:
as §3

Data set [16] concerns P388. Kind of data set: Antitumor activity against mouse P388 cells allografted in female CDF1 mouse assessed as change in body weight at 200 mg/kg, ip administered daily for 9 days as saline with Tween-80 solution starting 24 hrs after tumor inoculation. Format: functional. Conditions: route intraperitoneal. The essentials: as §3
Data set [17] has as its system Mus musculus. Briefly: Toxicity in female CDF1 mouse allografted with mouse P388 cells assessed as animal survival at 13.5 mg/kg, ip administered daily for 9 days as saline with Tween-80 solution starting 24 hrs after tumor inoculation. Format: organism-based. Also noted: dose 13.5 mg/kg, route intraperitoneal. Particulars: in vivo. The essentials: as §1
Data set [18] concerns P388. Kind of data set: Antitumor activity against mouse P388 cells allografted in female CDF1 mouse assessed as disease cures by measuring 30-days host survival at 13.5 mg/kg, ip administered daily for 9 days as saline with Tween-80 solution starting 24 hrs after tumor inoculation relative to control. In kind it is functional. Conditions: route intraperitoneal. The method in brief: as §2

Molecules are shown by their SMILES.

One may read the T/C as the ratio of treated to control. With `OCc1c(CO)c(-c2ccc(Cl)c(Cl)c2)n2c1CCC2`, the Activity result is given as “Non-toxic” in the data set on Mus musculus [1]; “Non-toxic” with Mus musculus [3]; -0.3 g in the data set on P388 [6]; 0.5 g with P388 [7]; “Non-toxic” in the data set with Mus musculus [8]; -0.6 g in the data set with P388 [9]. In addition, the Activity is recorded as 0 g in the data set with P388 [11]; “Non-toxic” with Mus musculus [12]; “Non-toxic” with Mus musculus [14]; -1 g with P388 [15]; -0.9 g in the data set with P388 [16]; “Non-toxic” in the data set with Mus musculus [17]. Moreover, the T/C in the data set with P388 [2] was found to be 127%; with P388 [4], 116%; in the data set on P388 [5], 109%; with P388 [10], 109%; with P388 [13], 116%; in the data set on P388 [18], 107%.
